# Entries after “also recorded” stand apart in the source; their conditions may differ. Marks after values point to notes of the source that are not given here.
# Columns and labels:
# [1] = cited from earlier work
# [2] = Phase 1 open-label single-dose hepatic impairment PK study of ipatasertib; type: in vivo, human; settings: for tlast: 100 mg ipatasertib single oral, median (min-max); for AUC0‐∞, Test/Reference geometric mean ratio / Cmax, Test/Reference geometric mean ratio: (90%CI) where printed
# In short: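 Open-label, parallel-group design: subjects with mild, moderate or severe hepatic impairment (Child-Pugh or NCI-ODWG) vs matched normal-function controls. Single oral 100 mg dose with 240 mL water after ≥8 h fast, then fasting ≥4 h. Plasma was sampled predose to day 15 for parent and M1, assayed with stable-labeled internal standards. Log-transformed AUC0‐∞ and Cmax were compared test vs reference with back-transformed geometric mean ratios and 90% CIs.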
# [3] = Safety and tolerability in the hepatic impairment study; type: in vivo, human
# [4] = cited from earlier work; remark: listed apart in the source
# [5] = radiolabeled ipatasertib; ref data on file; cited from earlier work
# [6] = 100-mg dose of ipatasertib coadministered with itraconazole; cited from earlier work
# [7] = not assessed in this study; cited from earlier work
# [8] = once daily; combination setting; patients with solid tumors; cited from earlier work
# P‐glycoprotein (P‐gp) = settings: cited from earlier work
# CYP3A4 = settings: cited from earlier work
# [9] = Mild vs normal, Child-Pugh, listed as ipatasertib
# [10] = Mild vs normal, NCI-ODWG, listed as ipatasertib
# [11] = Moderate vs normal, Child-Pugh, listed as ipatasertib
# [12] = Moderate vs normal, NCI-ODWG, listed as ipatasertib
# [13] = Severe vs normal, Child-Pugh, listed as ipatasertib
# [14] = Severe vs normal, NCI-ODWG, listed as ipatasertib
# [15] = moderate or severe hepatic impairment, either method of classification
smiles,measurement,setting,value
COc1cc2ncnc(Nc3ccc(F)c(Cl)c3)c2cc1NC(=O)/C=C/CN1CCCCC1 [dacomitinib],exposure in subjects with normal and mildly impaired hepatic function,[1],comparable exposure
CC(C)NC[C@@H](C(=O)N1CCN(c2ncnc3c2[C@H](C)C[C@H]3O)CC1)c1ccc(Cl)cc1 [Ipatasertib],tlast,"[2]; Child-Pugh, Healthy (N = 13)",120.0 (72.0‐120.4) h
same,tlast,"[2]; Child-Pugh, Mild (N = 8)",120.0 (48.0‐168.0) h
same,tlast,"[2]; Child-Pugh, Moderate (N = 8)",216.0 (146.5‐334.5) ^b h
same,tlast,"[2]; Child-Pugh, Severe (N = 7)",192.2 (167.7‐336.0) ^c h
same,tlast,"[2]; NCI-ODWG, Healthy (N = 21)",120.0 (48.0‐240.0) h
same,tlast,"[2]; NCI-ODWG, Mild (N = 5)",144.1 (96.0‐168.0)^c h
same,tlast,"[2]; NCI-ODWG, Moderate (N = 5)",240.8 (168.0‐334.5)^c h
same,tlast,"[2]; NCI-ODWG, Severe (N = 5)",216.4 (167.7‐336.0) h
same,systemic exposure compared to normal hepatic function,[2]; Child-Pugh mild hepatic impairment,comparable; also recorded: no appreciable difference
same,apparent plasma clearance lower than normal hepatic function,[2]; Child-Pugh moderate,≈ 2.5 fold
same,apparent volume of distribution lower than normal hepatic function,[2]; Child-Pugh moderate,~1.6 fold
same,mean elimination t1/2 longer than normal hepatic function,[2]; Child-Pugh moderate,≈ 1.7 fold
same,increase in systemic exposure (AUC0‐∞) compared to normal hepatic function,[2]; Child-Pugh moderate hepatic impairment,≈ 2 fold
same,apparent plasma clearance lower than normal hepatic function,[2]; Child-Pugh severe,≈ 2.9 fold
same,apparent volume of distribution lower than normal hepatic function,[2]; Child-Pugh severe,~2.1 fold
same,mean elimination t1/2 longer than normal hepatic function,[2]; Child-Pugh severe,~1.5 fold
same,increase in systemic exposure (AUC0‐∞) compared to normal hepatic function,[2]; Child-Pugh severe hepatic impairment,~3 fold
same,"AUC0‐∞, Test/Reference geometric mean ratio","[2]; Mild vs normal, Child-Pugh",89.5%
same,"Cmax, Test/Reference geometric mean ratio","[2]; Mild vs normal, Child-Pugh",98.6%
same,"AUC0‐∞, Test/Reference geometric mean ratio",[2]; [9],89.5 (65.1‐123.2) %
same,"Cmax, Test/Reference geometric mean ratio",[2]; [9],98.6 (52.8‐184.0) %
same,"AUC0‐∞, Test/Reference geometric mean ratio","[2]; Mild vs normal, NCI-ODWG",153.6%
same,"Cmax, Test/Reference geometric mean ratio","[2]; Mild vs normal, NCI-ODWG",101.1%
same,"AUC0‐∞, Test/Reference geometric mean ratio",[2]; [10],153.6 (87.7‐269.2) %
same,"Cmax, Test/Reference geometric mean ratio",[2]; [10],101.1 (35.9‐284.8) %
same,"AUC0‐∞, Test/Reference geometric mean ratio","[2]; Moderate vs normal, Child-Pugh",261.5%
same,"Cmax, Test/Reference geometric mean ratio","[2]; Moderate vs normal, Child-Pugh",184.1%
same,"AUC0‐∞, Test/Reference geometric mean ratio",[2]; [11],261.5 (191.2‐357.5) %
same,"Cmax, Test/Reference geometric mean ratio",[2]; [11],184.1 (112.2‐302.0) %
same,"AUC0‐∞, Test/Reference geometric mean ratio","[2]; Moderate vs normal, NCI-ODWG",339.1%
same,"Cmax, Test/Reference geometric mean ratio","[2]; Moderate vs normal, NCI-ODWG",198.1%
same,"AUC0‐∞, Test/Reference geometric mean ratio",[2]; [12],339.1 (241.7‐475.6) %
same,"Cmax, Test/Reference geometric mean ratio",[2]; [12],198.1 (109.5‐358.4) %
same,AUC0‐∞ higher than normal hepatic function,[2]; NCI-ODWG mild,≈ 1.5 fold
same,Cmax compared to normal hepatic function,[2]; NCI-ODWG mild,similar
same,"AUC0‐∞, Test/Reference geometric mean ratio","[2]; Severe vs normal, Child-Pugh",298.1%
same,"Cmax, Test/Reference geometric mean ratio","[2]; Severe vs normal, Child-Pugh",163.8%
same,"AUC0‐∞, Test/Reference geometric mean ratio",[2]; [13],298.1 (228.4‐389.0) %
same,"Cmax, Test/Reference geometric mean ratio",[2]; [13],163.8 (86.4‐310.3) %
same,"AUC0‐∞, Test/Reference geometric mean ratio","[2]; Severe vs normal, NCI-ODWG",267.0%
same,"Cmax, Test/Reference geometric mean ratio","[2]; Severe vs normal, NCI-ODWG",155.2%
same,"AUC0‐∞, Test/Reference geometric mean ratio",[2]; [14],267.0 (195.6‐364.3) %
same,"Cmax, Test/Reference geometric mean ratio",[2]; [14],155.2 (70.7‐340.9) %
same,Tmax,"[2]; human, plasma, po, 100 mg, median tmax, across all the groups, single oral 100-mg dose, Child-Pugh",30 to 60 min
same,AUC0‐∞ increase compared to normal hepatic function,[2]; [15],~3 fold
same,Cmax increase compared to normal hepatic function,[2]; [15],≈ 2 fold
same,total AEs reported,[3]; all 36 subjects,12 AEs
same,discontinuation due to AEs,[3]; in vivo,no subjects were discontinued
same,AEs reported,[3]; mild hepatic impairment,3 AEs
same,subjects with AEs,[3]; mild hepatic impairment,2 subjects
same,AEs reported,[3]; moderate hepatic impairment,3 AEs
same,subjects with AEs,[3]; moderate hepatic impairment,3 subjects
same,AEs reported,[3]; normal hepatic function,1 AE
same,subjects with AEs,[3]; normal hepatic function,1 subject
same,AE of orthostatic hypotension assessed as severe (grade 3),[3]; one subject with moderate hepatic impairment,1 AE
same,AEs reported,[3]; severe hepatic impairment,5 AEs
same,subjects with AEs,[3]; severe hepatic impairment,3 subjects
same,overall safety and tolerability,"[3]; single oral dose of 100 mg, normal hepatic function and hepatic impairment",generally safe and well tolerated
same,median half‐life (t1/2),[4]; 400-mg dose in patients,≈ 45 hours
same,dose proportionality,"[4]; single dose, doses of 100 to 800 mg, dose escalation study",close to dose proportionality
same,parent drug eliminated in urine,[5],≈ 8%
same,total administered dose eliminated in urine,[5],≈ 19%
same,increase of ipatasertib exposures with itraconazole,[6],≈ 5 fold
same,overall mean percentage unbound in human plasma,[7],63.6%
same,maximum tolerated dose,[8],400 mg
same,substrate of P‐glycoprotein (P‐gp),P‐glycoprotein (P‐gp),substrate
same,substrate of CYP3A4,CYP3A4,sensitive substrate
CCN(CC)CCNC(=O)c1c(C)[nH]c(/C=C2\C(=O)Nc3ccc(F)cc32)c1C [sunitinib],exposure in subjects with normal and mildly impaired hepatic function,[1],comparable exposure
O=C(c1ccc(F)c(F)c1Nc1ccc(I)cc1F)N1CC(O)([C@@H]2CCCCN2)C1 [cobimetinib],exposure in subjects with normal and mildly impaired hepatic function,[1],comparable exposure
CC1(C)CCC(CN2CCN(c3ccc(C(=O)NS(=O)(=O)c4ccc(NCC5CCOCC5)c([N+](=O)[O-])c4)c(Oc4cnc5[nH]ccc5c4)c3)CC2)=C(c2ccc(Cl)cc2)C1 [venetoclax],exposure in subjects with normal and mildly impaired hepatic function,[1],comparable exposure
